Experiments:
[1] = target: Serine/threonine-protein kinase MARK2 (Homo sapiens) (UniProt Q7KZI7); experiment: Binding affinity to wild-type human partial length MARK2 (M1 to R450 residues) expressed in Escherichia coli BL21 at 1 uM by Kinomescan method relative to control
[2] = target: Macrophage-stimulating protein receptor (Homo sapiens) (UniProt Q04912); experiment: Binding affinity to wild-type human partial length MST1R (I1057 to L1363 residues) expressed in Escherichia coli BL21 at 1 uM by Kinomescan method relative to control
[3] = target: TGF-beta receptor type-1 (Homo sapiens) (UniProt P36897); experiment: Binding affinity to wild-type human partial length TGFBR1 (D179 to M503 residues) expressed in Escherichia coli BL21 at 1 uM by Kinomescan method relative to control
[4] = target: Serine/threonine-protein kinase 32A (Homo sapiens) (UniProt Q8WU08); experiment: Binding affinity to wild-type human full length YANK1 (M1 to L396 residues) expressed in HEK293 cells at 1 uM by Kinomescan method relative to control; format: cell-based
In short: (§1)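 Kinome-wide competition binding panel run by an outside provider, with each compound tested at a single concentration. Activity is read against the kinase panel.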

[5] = tested on: Epidermal growth factor receptor (Homo sapiens), P00533 [UNDEFINED MUTATION]; experiment: Binding affinity to human partial length EGFR L747-E749del/A750P mutant expressed in Escherichia coli BL21 at 1 uM by Kinomescan method relative to control
[6] = target: Epidermal growth factor receptor (Homo sapiens) (UniProt P00533); experiment: Binding affinity to human partial length EGFR E746-A750del mutant expressed in Escherichia coli BL21 at 1 uM by Kinomescan method relative to control
[7] = target: Platelet-derived growth factor receptor alpha (Homo sapiens) (UniProt P16234); experiment: Binding affinity to wild-type human partial length PDGFRA (V575 to D1002 residues) expressed in HEK293 cells at 1 uM by Kinomescan method relative to control; format: cell-based
Sequence of Platelet-derived growth factor receptor alpha (Homo sapiens) (P16234 whole entry, the tested form may be a part, canonical isoform): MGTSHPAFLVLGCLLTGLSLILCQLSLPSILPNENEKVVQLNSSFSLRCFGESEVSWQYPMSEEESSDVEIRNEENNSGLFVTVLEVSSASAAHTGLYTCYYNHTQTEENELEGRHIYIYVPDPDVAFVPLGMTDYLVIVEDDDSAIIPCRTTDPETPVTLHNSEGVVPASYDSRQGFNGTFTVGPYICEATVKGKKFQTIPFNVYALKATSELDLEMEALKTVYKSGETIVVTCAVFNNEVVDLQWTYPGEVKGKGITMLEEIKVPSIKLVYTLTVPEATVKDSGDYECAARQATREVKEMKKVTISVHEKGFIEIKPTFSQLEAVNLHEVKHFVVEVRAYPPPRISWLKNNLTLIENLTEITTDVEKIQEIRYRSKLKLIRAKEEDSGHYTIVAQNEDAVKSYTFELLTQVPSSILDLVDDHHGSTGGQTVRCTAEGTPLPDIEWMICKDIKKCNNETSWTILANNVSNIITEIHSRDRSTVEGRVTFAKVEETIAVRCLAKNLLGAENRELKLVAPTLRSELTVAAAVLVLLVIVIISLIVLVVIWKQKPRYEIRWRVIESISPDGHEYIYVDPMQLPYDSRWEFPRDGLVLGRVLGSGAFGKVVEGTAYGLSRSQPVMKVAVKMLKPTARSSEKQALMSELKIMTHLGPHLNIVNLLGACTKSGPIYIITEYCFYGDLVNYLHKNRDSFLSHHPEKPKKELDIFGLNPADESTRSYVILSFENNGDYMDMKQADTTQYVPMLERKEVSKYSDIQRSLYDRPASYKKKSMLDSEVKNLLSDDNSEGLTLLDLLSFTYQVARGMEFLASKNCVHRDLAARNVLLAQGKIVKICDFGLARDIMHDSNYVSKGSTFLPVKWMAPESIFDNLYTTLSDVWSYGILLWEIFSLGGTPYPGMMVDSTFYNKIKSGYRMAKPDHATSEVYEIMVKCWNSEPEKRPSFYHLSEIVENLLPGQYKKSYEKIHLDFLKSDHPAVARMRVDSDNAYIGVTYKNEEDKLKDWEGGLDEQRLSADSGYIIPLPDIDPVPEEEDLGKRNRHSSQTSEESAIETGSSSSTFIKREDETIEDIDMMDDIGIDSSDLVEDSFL

[8] = target: Phosphatidylinositol 4,5-bisphosphate 3-kinase catalytic subunit beta isoform (Homo sapiens) (UniProt P42338); experiment: Binding affinity to wild-type human partial length PIK3CB (P118 to S1070 residues) expressed in HEK293 cells at 1 uM by Kinomescan method relative to control; format: cell-based
[9] = target: Maternal embryonic leucine zipper kinase (Homo sapiens) (UniProt Q14680); experiment: Binding affinity to wild-type human full length MELK (M1 to V651 residues) expressed in Escherichia coli BL21 at 1 uM by Kinomescan method relative to control
Sequence of Maternal embryonic leucine zipper kinase (Homo sapiens) (Q14680 whole entry, looked up, the tested form may be a part): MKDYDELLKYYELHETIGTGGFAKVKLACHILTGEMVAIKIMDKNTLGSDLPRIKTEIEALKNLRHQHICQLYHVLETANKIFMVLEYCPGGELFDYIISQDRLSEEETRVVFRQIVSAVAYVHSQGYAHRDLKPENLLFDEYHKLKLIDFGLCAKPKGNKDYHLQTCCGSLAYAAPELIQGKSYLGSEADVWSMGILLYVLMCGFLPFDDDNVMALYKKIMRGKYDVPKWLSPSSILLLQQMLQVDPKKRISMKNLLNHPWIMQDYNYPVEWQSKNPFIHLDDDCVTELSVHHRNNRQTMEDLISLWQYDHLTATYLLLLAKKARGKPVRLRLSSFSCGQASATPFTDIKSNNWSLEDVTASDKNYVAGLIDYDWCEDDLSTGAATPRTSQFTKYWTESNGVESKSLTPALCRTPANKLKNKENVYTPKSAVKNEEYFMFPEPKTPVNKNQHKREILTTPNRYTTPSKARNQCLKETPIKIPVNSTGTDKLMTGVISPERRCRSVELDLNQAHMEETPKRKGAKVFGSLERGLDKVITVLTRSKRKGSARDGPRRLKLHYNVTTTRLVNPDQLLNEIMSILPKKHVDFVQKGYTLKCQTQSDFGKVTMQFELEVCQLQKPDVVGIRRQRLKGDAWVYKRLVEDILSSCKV
In short: (§2)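 Run as one kinome-wide competition binding panel with each compound at a single fixed concentration. Results were plotted as a kinome-wide selectivity map.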

[10] = target: Cyclin-dependent kinase 7 (Homo sapiens) (UniProt P50613); experiment: Binding affinity to wild-type human full length CDK7 (M1 to L344 residues) expressed in HEK293 cells at 1 uM by Kinomescan method relative to control; format: cell-based; in short: as §2
[11] = target: Non-receptor tyrosine-protein kinase TYK2 (Homo sapiens) (UniProt P29597); experiment: Binding affinity to wild-type human partial length TYK2 JH2 pseudokinase domain (G556 to D888 residues) expressed in HEK293 cells at 1 uM by Kinomescan method relative to control; format: cell-based
Sequence of Non-receptor tyrosine-protein kinase TYK2 (Homo sapiens) (P29597 whole entry, the tested form may be a part): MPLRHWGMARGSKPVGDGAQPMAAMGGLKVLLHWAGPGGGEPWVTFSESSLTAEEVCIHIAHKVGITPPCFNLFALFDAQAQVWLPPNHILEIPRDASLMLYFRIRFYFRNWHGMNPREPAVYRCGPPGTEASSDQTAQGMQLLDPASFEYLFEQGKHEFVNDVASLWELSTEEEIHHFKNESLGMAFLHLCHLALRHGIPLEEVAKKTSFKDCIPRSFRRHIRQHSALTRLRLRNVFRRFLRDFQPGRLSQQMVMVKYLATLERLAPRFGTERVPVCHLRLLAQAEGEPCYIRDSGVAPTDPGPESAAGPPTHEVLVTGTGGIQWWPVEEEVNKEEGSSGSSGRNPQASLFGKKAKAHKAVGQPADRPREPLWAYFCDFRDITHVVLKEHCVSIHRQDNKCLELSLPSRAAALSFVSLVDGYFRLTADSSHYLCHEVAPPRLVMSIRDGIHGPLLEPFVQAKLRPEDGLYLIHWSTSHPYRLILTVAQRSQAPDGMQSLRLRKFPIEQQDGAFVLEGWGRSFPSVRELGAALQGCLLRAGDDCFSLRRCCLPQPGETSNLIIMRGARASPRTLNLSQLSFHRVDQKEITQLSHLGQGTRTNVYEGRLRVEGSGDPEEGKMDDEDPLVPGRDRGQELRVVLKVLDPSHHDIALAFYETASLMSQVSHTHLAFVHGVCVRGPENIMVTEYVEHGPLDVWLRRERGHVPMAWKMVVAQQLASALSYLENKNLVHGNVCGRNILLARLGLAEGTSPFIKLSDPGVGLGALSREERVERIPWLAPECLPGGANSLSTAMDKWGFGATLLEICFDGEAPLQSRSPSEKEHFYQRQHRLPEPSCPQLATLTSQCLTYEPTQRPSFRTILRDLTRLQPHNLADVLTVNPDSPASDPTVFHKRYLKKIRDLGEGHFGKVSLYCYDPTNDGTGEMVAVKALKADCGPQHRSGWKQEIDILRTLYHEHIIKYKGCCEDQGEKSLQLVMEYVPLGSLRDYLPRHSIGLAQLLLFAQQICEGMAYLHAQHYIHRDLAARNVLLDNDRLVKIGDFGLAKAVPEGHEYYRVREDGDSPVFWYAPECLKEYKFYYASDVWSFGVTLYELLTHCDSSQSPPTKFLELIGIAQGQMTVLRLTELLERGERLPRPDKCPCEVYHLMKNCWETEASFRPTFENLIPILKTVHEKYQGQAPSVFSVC

[12] = target: Serine/threonine-protein kinase 33 (Homo sapiens) (UniProt Q9BYT3); experiment: Binding affinity to wild-type human full length STK33 (M1 to L514 residues) expressed in Escherichia coli BL21 at 1 uM by Kinomescan method relative to control; in short: as §1
[13] = target: Bone morphogenetic protein receptor type-1B (Homo sapiens) (UniProt O00238); experiment: Binding affinity to wild-type human partial length BMPR1B (D178 to L502 residues) expressed in HEK293 cells at 1 uM by Kinomescan method relative to control; format: cell-based
Sequence of Bone morphogenetic protein receptor type-1B (Homo sapiens) (O00238 whole entry, the tested form may be a part): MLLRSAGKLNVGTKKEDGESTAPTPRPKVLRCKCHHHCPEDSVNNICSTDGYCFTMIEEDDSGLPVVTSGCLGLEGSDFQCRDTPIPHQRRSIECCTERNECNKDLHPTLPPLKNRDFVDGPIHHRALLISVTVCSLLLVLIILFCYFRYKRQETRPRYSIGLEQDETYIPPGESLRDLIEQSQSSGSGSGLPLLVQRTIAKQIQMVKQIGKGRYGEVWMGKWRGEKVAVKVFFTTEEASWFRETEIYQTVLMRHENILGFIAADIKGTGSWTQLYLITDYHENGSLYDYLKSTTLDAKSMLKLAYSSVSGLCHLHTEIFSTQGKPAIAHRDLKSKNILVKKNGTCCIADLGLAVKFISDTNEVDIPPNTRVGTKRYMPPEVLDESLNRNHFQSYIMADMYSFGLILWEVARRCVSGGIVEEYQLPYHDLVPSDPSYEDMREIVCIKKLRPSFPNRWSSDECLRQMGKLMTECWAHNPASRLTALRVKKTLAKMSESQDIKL

[14] = tested on: Tyrosine-protein kinase ABL1 (Homo sapiens), P00519 [H396P]; experiment: Binding affinity to human phosphorylated ABL1 H396P mutant (S229 to K512 residues) expressed in HEK293 cells at 1 uM by Kinomescan method relative to control; format: cell-based
[15] = target: Atypical kinase COQ8A, mitochondrial (Homo sapiens) (UniProt Q8NI60); experiment: Binding affinity to wild-type human […] ADCK3 (M280 to Q647 residues) expressed in Escherichia coli BL21 at 1 uM by Kinomescan method relative to control
[16] = target: Macrophage colony-stimulating factor 1 receptor (Homo sapiens) (UniProt P07333); experiment: Binding affinity to wild-type human partial length CSF1R (I564 to S939 residues) expressed in Escherichia coli BL21 at 1 uM by Kinomescan method relative to control
[17] = target: cAMP-dependent protein kinase catalytic subunit beta (Homo sapiens) (UniProt P22694); experiment: Binding affinity to wild-type human full length PKAC-beta (M1 to F351 residues) expressed in Escherichia coli BL21 at 1 uM by Kinomescan method relative to control; in short: as §1
[18] = target: Serine/threonine-protein kinase pim-2 (Homo sapiens) (UniProt Q9P1W9); experiment: Binding affinity to wild-type human partial length PIM2 (M1 to E291 residues) expressed in Escherichia coli BL21 at 1 uM by Kinomescan method relative to control
Sequence of Serine/threonine-protein kinase pim-2 (Homo sapiens) (Q9P1W9 whole entry, looked up, the tested form may be a part): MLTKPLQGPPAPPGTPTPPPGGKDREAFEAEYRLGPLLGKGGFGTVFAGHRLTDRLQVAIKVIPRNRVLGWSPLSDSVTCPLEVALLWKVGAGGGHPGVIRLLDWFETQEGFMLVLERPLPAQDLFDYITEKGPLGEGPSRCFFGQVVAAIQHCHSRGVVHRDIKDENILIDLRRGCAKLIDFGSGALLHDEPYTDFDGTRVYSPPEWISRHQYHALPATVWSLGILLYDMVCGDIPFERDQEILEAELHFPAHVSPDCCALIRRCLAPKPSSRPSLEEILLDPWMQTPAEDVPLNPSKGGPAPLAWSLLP

[19] = target: Serine/threonine-protein kinase PAK 5 (Homo sapiens) (UniProt Q9P286); experiment: Binding affinity to wild-type human partial length PAK7 (Y400 to H719 residues) expressed in Escherichia coli BL21 at 1 uM by Kinomescan method relative to control
[20] = target: Mitogen-activated protein kinase 12 (Homo sapiens) (UniProt P53778); experiment: Binding affinity to wild-type human full length p38-gamma (M1 to L367 residues) expressed in HEK293 cells at 1 uM by Kinomescan method relative to control; format: cell-based; in short: as §1
[21] = target: Vascular endothelial growth factor receptor 1 (Homo sapiens) (UniProt P17948); experiment: Binding affinity to wild-type human partial length FLT1 (R781 to F1239 residues) expressed in Escherichia coli BL21 at 1 uM by Kinomescan method relative to control
Sequence of Vascular endothelial growth factor receptor 1 (Homo sapiens) (P17948 whole entry, the tested form may be a part): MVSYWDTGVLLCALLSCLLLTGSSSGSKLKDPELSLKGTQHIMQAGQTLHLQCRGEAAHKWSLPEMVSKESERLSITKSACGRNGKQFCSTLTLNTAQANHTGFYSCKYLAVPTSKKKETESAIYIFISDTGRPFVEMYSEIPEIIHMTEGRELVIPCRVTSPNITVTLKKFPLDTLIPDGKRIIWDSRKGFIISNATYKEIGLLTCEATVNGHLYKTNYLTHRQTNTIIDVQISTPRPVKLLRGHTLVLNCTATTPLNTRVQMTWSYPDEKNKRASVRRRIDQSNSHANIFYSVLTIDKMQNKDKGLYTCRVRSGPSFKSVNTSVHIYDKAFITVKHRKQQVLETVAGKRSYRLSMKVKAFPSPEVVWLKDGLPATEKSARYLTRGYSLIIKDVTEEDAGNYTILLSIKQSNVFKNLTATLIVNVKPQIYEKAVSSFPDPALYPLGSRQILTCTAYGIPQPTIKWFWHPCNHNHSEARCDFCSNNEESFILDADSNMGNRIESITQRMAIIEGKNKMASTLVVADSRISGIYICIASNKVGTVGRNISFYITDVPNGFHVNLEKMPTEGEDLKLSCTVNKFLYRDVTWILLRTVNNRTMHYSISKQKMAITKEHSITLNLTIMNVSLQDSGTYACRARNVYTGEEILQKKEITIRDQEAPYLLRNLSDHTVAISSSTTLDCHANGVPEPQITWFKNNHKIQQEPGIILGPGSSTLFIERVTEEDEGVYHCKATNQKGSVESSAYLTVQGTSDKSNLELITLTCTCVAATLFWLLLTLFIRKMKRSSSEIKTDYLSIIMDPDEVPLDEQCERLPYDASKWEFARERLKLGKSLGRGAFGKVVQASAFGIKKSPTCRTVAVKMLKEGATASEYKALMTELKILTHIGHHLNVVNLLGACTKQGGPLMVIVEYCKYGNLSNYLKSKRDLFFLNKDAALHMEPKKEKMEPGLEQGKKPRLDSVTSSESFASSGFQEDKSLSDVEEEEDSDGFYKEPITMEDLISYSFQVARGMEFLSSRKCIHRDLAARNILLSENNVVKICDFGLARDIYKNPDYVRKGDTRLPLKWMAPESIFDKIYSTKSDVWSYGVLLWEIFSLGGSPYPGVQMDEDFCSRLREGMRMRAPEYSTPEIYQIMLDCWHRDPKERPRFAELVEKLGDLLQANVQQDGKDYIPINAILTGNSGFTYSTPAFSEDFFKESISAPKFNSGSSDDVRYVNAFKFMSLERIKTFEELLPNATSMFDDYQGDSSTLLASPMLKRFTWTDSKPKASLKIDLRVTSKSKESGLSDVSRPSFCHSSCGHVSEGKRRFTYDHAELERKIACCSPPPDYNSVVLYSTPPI

[22] = target: Insulin receptor (Homo sapiens) (UniProt P06213); experiment: Binding affinity to wild-type human partial length INSR (P997 to E1318 residues) expressed in HEK293 cells at 1 uM by Kinomescan method relative to control; format: cell-based
[23] = target: Dual specificity protein kinase CLK4 (Homo sapiens) (UniProt Q9HAZ1); experiment: Binding affinity to wild-type human partial length CLK4 (R135 to K481 residues) expressed in Escherichia coli BL21 at 1 uM by Kinomescan method relative to control
[24] = target: Calcium/calmodulin-dependent protein kinase type IV (Homo sapiens) (UniProt Q16566); experiment: Binding affinity to wild-type human partial length CAMK4 (A22 to A322 residues) expressed in Escherichia coli BL21 at 1 uM by Kinomescan method relative to control
[25] = tested on: Mast/stem cell growth factor receptor Kit (Homo sapiens), P10721 [V559D]; experiment: Binding affinity to human partial length KIT V559D mutant (Y545 to D952 residues) expressed in Escherichia coli BL21 at 1 uM by Kinomescan method relative to control

Structure (SMILES) | Activity [1] [%] | Activity [2] [%] | Activity [3] [%] | Activity [4] [%] | Activity [5] [%] | Activity [6] [%] | Activity [7] [%] | Activity [8] [%] | Activity [9] [%] | Activity [10] [%] | Activity [11] [%] | Activity [12] [%] | Activity [13] [%] | Activity [14] [%] | Activity [15] [%] | Activity [16] [%] | Activity [17] [%] | Activity [18] [%] | Activity [19] [%] | Activity [20] [%] | further results
CCC(=O)Nc1ccc(C(=O)Nc2ccc(Nc3ncc4c(n3)N(C)c3ccc(C)cc3C(=O)N4C)cc2)cc1 | 100 | 85 | 97 | 82 | 48 | 91 | 63 | 50 | 78 | 66 | 93 | 79 | 62 | 64 | 96 | 87 | 100 | 100 | 97 | 86 | Activity [21]: 91%; Activity [22]: 65%; Activity [23]: 100%; Activity [24]: 87%; Activity [25]: 94%
C=CC(=O)Nc1ccc(C(=O)Nc2ccc(Nc3ncc4c(n3)N(C)c3ccc(C)cc3C(=O)N4C)cc2)cc1 | 100 | 82 | 89 | 100 | 76 | 100 | 91 | 100 | 97 | 80 | 88 | 99 | 100 | 91 | 99 | 100 | 100 | 100 | 100 | 67 | Activity [21]: 87%; Activity [22]: 97%; Activity [23]: 100%; Activity [24]: 89%; Activity [25]: 97%
